Measurements as given in ChEMBL document CHEMBL4190193, “Stachybotrysins A-G, Phenylspirodrimane Derivatives from the Fungus Stachybotrys chartarum” (J Nat Prod, 2017).

What was measured:
Influenza A virus = experiment: Antiviral activity against VSV-G pseudotyped Influenza A virus infected in human SupT1 cells after 48 hrs by firefly luciferase reporter gene assay; type: functional, organism-based; conditions: SUP-T1, 48 h
[1] = system: Human immunodeficiency virus 1; experiment: Antiviral activity against VSV-G pseudotyped HIV1 infected in human SupT1 cells after 48 hrs by firefly luciferase reporter gene assay; type: functional, organism-based; conditions: Human immunodeficiency virus 1, SUP-T1, 48 h
How it was run: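 293T cells (2 × 105) cotransfected with 0.6 μg pNL-Luc-E−-Vpu− and 0.4 μg pHIT/G. Supernatant harvested at 48 h, 0.45 μm filtered, capsid p24 quantified by antigen-capture ELISA. SupT1 cells infected at MOI 1, 37 °C, 48 h, with compound at several concentrations, each in triplicate. Efavirenz as control. Inhibition measured by firefly luciferase; IC50 calculated from it.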

HepG2 = experiment: Cytotoxicity against human HepG2 cells assessed as reduction in cell viability after 96 hrs by MTT assay; type: cell-based; conditions: HepG2, 96 h
How it was run: (§1)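 MTT assay. Cells were grown in RPMI 1640 with 10% FBS, penicillin and streptomycin at 37 °C under 5% CO2, then seeded at 1200 cells/well. Compounds were added after 24 h at 10−4 to 10−8 M (five concentrations, final DMSO 0.1% v/v) and incubated 96 h. Absorbance was read at 570 nm. Paclitaxel was the positive control, with triplicates per concentration; IC50 was calculated from these.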

NCI-H460 = experiment: Cytotoxicity against human NCI-H460 cells assessed as reduction in cell viability after 96 hrs by MTT assay; type: cell-based; conditions: NCI-H460, 96 h; how it was run: as §1
BGC-823 = experiment: Cytotoxicity against human BGC823 cells assessed as reduction in cell viability after 96 hrs by MTT assay; type: cell-based; conditions: BGC-823, 96 h; how it was run: as §1

| Structure (SMILES) | IC50 (Influenza A virus) [µM] | IC50 [1] [µM] | IC50 (HepG2) [µM] | IC50 (NCI-H460) [µM] | IC50 (BGC-823) [µM] |
| --- | --- | --- | --- | --- | --- |
| CC(=O)O[C@@H]1CC[C@@]2(C)[C@@H](CC[C@@H](C)[C@]23Cc2c(O)cc4c(c2O3)COC4=O)C1(C)C | 12.4 to 23.4 | – | – | – | – |
| C=C1CC[C@H]2C(C)(C)[C@H](O)CC[C@]2(C)[C@@]12Cc1c(O)cc(COC(C)=O)c(C=O)c1O2 | – | 15.6 to 20.5 | – | – | – |
| CC(=O)C[C@@H]1OCc2cc(O)c3c(c21)O[C@]1(C3)[C@H](C)CC[C@H]2C(C)(C)[C@H](O)CC[C@@]21C | 12.4 to 23.4 | 15.6 to 20.5 | 24.6 | – | – |
| CC(=O)O[C@@H]1CC[C@@]2(C)[C@@H](CC[C@@H](C)[C@]23Cc2c(O)cc(CO)c(C=O)c2O3)C1(C)C | – | 15.6 to 20.5 | – | – | – |
| CC(=O)O[C@@H]1CC[C@@]2(C)[C@@H](CC[C@@H](C)[C@]23Cc2c(O)cc(C)c(C=O)c2O3)C1(C)C | 12.4 to 23.4 | 15.6 to 20.5 | 24.7 | – | – |
| CC(=O)/C=C/c1c(CO)cc(O)c2c1O[C@]1(C2)[C@H](C)CC[C@H]2C(C)(C)[C@H](O)CC[C@@]21C | 12.4 to 23.4 | – | – | – | – |
| CC(=O)C[C@H]1OCc2cc(O)c3c(c21)O[C@]1(C3)[C@H](C)CC[C@H]2C(C)(C)[C@H](O)CC[C@@]21C | 12.4 to 23.4 | – | – | – | – |
| CC(=O)O[C@H]1C(=O)[C@@]2(C)[C@H]([C@H](OC(=O)c3ccccc3)[C@]3(O)C[C@H](OC(=O)[C@H](O)[C@@H](NC(=O)c4ccccc4)c4ccccc4)C(C)=C1C3(C)C)[C@]1(OC(C)=O)CO[C@@H]1C[C@@H]2O [PACLITAXEL] | – | – | 0.0063 | 0.001 | 0.0008 |
| NC(=O)c1ncn([C@@H]2O[C@H](CO)[C@@H](O)[C@H]2O)n1 [RIBAVIRIN] | 0.002 | – | – | – | – |
| Cc1cc(O)c2c(c1C=O)O[C@]1(C2)[C@H](C)CC[C@H]2C(C)(C)[C@H](O)CC[C@@]21C | – | 15.6 to 20.5 | 18.4 | 15.8 | 21.9 |
